Source: ChEMBL document CHEMBL4261600 (Eur J Med Chem, 2018)

Legend:
[1] = Apparent volume of distribution in beagle dog at 2 mg/kg, iv by LC-MS/MS analysis; type: ADME, organism-based, Canis lupus familiaris; conditions: in vivo, read-out: Vz
In short: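 Non-compartmental PK. Male SD rats 190-210 g, mice and beagle dogs acclimatized one week, fasted 12 h with water, split into iv and po groups (mice 48, rats 6, dogs 6). iv 3/3/2 mg/kg (mice/rats/dogs); po 10/20/10 mg/kg; vehicle DMSO in 5% glucose water. Blood at 2 or 5 to 720 min; plasma protein-precipitated with methanol, caffeine internal standard, LC-MS/MS.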

[2] = Clearance in mouse at 3 mg/kg, iv by LC-MS/MS analysis; type: ADME, organism-based; conditions: in vivo
[3] = target: Atypical kinase COQ8A, mitochondrial (Homo sapiens) (UniProt Q8NI60); assay: Binding affinity to wild-type human […] length ADCK3 (M280 to Q647 residues) expressed in bacterial expression system assessed as remaining unbound target protein level at 1000 nM by Kinomescan method relative to control
In short: (§1)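 Single-point competition binding screen across a panel of 468 kinases and mutants, with the inhibitor at 1 μM. Binding is read out as percent of a DMSO control, and targets below 1 percent control were classed as strong binders.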

[4] = target: ALK tyrosine kinase receptor (Homo sapiens) (UniProt Q9UM73); assay: Binding affinity to wild-type human partial length ALK (I1088 to E1409 residues) expressed in mammalian expression system assessed as remaining unbound target protein level at 1000 nM by Kinomescan method relative to control
In short: (§2)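 Profiled in a KINOMEscan binding panel with the inhibitor at a single concentration of 1 μM. Binding to each kinase was read out as percent of control, relative to a DMSO control. Strong binders were defined as those with a percent control value below 1.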

[5] = target: Cyclin-dependent kinase 9 (Homo sapiens, UniProt P50750); assay: Binding affinity to wild-type human full length CDK9 (M1 to F372 residues) expressed in bacterial expression system assessed as remaining unbound target protein level at 1000 nM by Kinomescan method relative to control
In short: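 KINOMEscan competition binding panel run at 1 μM inhibitor; binding reported as percent of DMSO control (remaining target bound versus vehicle).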

[6] = target: Casein kinase I isoform gamma-2 (Homo sapiens) (UniProt P78368); assay: Binding affinity to wild-type human full length CSNK1G2 (M1 to K415 residues) expressed in bacterial expression system assessed as remaining unbound target protein level at 1000 nM by Kinomescan method relative to control
Chain of Casein kinase I isoform gamma-2 (Homo sapiens) (P78368 whole entry, looked up, the tested form may be a part, canonical isoform): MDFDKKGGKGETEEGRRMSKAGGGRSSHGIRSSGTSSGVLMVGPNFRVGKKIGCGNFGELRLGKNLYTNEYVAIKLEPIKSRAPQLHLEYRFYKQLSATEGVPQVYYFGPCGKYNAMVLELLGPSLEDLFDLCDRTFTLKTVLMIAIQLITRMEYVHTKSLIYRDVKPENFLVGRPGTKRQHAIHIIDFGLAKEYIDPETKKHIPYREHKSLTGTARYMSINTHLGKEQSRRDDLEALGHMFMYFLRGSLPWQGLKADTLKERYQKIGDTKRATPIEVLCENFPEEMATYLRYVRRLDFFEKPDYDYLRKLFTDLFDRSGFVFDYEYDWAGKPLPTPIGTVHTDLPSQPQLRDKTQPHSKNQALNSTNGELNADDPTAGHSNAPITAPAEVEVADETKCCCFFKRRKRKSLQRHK
In short: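 KINOMEscan competitive binding profile at 1 μM inhibitor. Remaining target binding reported as percent of DMSO control.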

[7] = target: Serine/threonine-protein kinase 17B (Homo sapiens) (UniProt O94768); assay: Binding affinity to wild-type human full length DRAK2 (M1 to C372 residues) expressed in bacterial expression system assessed as remaining unbound target protein level at 1000 nM by Kinomescan method relative to control; in short: as §1
Chain of Serine/threonine-protein kinase 17B (Homo sapiens) (O94768 whole entry, the tested form may be a part): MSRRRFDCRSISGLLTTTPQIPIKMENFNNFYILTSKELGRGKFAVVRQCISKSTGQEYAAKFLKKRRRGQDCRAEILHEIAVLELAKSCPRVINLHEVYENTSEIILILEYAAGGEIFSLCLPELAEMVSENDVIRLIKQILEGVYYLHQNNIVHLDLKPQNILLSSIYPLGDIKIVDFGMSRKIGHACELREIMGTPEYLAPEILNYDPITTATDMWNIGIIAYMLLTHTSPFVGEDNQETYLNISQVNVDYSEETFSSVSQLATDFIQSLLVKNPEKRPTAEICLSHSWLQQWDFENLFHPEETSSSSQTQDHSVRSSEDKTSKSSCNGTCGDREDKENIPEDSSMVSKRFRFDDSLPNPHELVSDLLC

[8] = target: Ephrin type-B receptor 1 (Homo sapiens) (UniProt P54762); assay: Binding affinity to wild-type human partial length EPHB1 (P589 to T911 residues) expressed in bacterial expression system assessed as remaining unbound target protein level at 1000 nM by Kinomescan method relative to control
[9] = target: Mitogen-activated protein kinase kinase kinase kinase 5 (Homo sapiens) (UniProt Q9Y4K4); assay: Binding affinity to wild-type human partial length MAP4K5 (M1 to P297 residues) expressed in bacterial expression system assessed as remaining unbound target protein level at 1000 nM by Kinomescan method relative to control
Chain of Mitogen-activated protein kinase kinase kinase kinase 5 (Homo sapiens) (Q9Y4K4 whole entry, looked up, the tested form may be a part): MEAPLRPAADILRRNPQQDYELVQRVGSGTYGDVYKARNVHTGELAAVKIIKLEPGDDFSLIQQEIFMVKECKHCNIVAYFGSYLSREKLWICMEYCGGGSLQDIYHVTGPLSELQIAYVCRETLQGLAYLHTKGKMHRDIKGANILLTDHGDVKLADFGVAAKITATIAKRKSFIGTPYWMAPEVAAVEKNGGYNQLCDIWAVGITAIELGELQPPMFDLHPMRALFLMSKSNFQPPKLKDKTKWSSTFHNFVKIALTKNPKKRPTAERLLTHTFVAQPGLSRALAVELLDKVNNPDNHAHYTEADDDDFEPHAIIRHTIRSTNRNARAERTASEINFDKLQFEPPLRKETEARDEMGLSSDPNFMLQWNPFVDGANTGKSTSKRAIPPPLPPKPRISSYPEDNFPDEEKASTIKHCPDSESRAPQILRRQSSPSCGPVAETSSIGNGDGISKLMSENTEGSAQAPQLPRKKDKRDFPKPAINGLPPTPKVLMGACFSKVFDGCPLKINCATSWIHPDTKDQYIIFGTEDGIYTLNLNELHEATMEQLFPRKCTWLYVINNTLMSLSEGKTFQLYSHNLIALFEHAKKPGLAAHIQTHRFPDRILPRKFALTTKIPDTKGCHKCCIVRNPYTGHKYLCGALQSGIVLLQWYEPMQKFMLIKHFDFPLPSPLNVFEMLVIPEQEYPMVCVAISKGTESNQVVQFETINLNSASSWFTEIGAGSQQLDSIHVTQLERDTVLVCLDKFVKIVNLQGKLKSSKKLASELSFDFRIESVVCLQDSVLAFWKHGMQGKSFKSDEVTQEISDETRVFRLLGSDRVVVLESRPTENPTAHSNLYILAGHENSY
In short: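 KINOMEscan binding panel of 468 kinases/mutants. Inhibitor was tested at a single concentration of 1 μM. Binding is reported as percent of control, defined relative to a DMSO control.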

[10] = target: Dual specificity mitogen-activated protein kinase kinase 1 (Homo sapiens) (UniProt Q02750); assay: Binding affinity to wild-type human full length MEK1 (M1 to V393 residues) expressed in mammalian expression system assessed as remaining unbound target protein level at 1000 nM by Kinomescan method relative to control; in short: as §1
[11] = target: Phosphatidylinositol 4-phosphate 3-kinase C2 domain-containing subunit beta (Homo sapiens) (UniProt O00750); assay: Binding affinity to wild-type human partial length PIK3C2B (M1 to L1634 residues) expressed in mammalian expression system assessed as remaining unbound target protein level at 1000 nM by Kinomescan method relative to control
[12] = system: Phosphatidylinositol 4,5-bisphosphate 3-kinase catalytic subunit alpha isoform (Homo sapiens), P42336 [E545K]; assay: Binding affinity to human partial length PIK3CA E545K mutant (R108 to N1068 residues) expressed in mammalian expression system assessed as remaining unbound target protein level at 1000 nM by Kinomescan method relative to control
Chain of Phosphatidylinositol 4,5-bisphosphate 3-kinase catalytic subunit alpha isoform (Homo sapiens), P42336 [E545K] (P42336 whole entry E545K, the tested form may be a part, canonical isoform): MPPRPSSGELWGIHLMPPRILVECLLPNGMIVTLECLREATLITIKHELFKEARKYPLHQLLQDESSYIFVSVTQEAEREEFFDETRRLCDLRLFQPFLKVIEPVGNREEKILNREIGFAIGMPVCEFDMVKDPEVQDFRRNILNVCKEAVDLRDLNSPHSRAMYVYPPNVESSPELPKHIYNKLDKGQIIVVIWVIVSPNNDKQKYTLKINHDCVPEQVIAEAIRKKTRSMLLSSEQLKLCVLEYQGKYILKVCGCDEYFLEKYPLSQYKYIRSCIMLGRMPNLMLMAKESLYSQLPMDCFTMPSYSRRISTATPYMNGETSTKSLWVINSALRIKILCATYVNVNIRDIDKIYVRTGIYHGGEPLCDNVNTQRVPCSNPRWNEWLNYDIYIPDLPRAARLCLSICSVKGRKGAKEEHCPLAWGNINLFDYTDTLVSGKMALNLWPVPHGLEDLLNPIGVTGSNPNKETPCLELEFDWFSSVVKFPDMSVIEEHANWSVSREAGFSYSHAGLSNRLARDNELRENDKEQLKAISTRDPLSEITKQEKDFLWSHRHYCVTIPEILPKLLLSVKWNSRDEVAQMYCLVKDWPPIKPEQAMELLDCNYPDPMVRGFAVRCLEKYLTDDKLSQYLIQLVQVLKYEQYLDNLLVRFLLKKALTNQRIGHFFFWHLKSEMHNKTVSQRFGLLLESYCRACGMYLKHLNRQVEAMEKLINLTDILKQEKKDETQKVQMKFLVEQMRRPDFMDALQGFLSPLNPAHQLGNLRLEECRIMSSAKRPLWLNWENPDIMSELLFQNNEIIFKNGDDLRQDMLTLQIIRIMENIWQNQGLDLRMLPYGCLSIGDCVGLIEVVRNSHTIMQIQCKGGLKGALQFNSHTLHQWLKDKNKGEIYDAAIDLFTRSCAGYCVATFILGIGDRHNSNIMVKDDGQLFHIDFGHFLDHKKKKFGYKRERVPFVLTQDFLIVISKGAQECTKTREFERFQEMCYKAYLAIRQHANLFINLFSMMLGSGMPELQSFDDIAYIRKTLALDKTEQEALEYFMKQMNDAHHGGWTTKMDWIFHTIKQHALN
In short: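 KINOMEscan competition-binding profiling across the panel of 468 kinases and mutants, with inhibitor tested at 1 μM. Binding is expressed as percent of control, with DMSO as the reference control.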

[13] = target: Serine/threonine-protein kinase PLK3 (Homo sapiens) (UniProt Q9H4B4); assay: Binding affinity to wild-type human partial length PLK3 (A42 to L334 residues) expressed in mammalian expression system assessed as remaining unbound target protein level at 1000 nM by Kinomescan method relative to control
Chain of Serine/threonine-protein kinase PLK3 (Homo sapiens) (Q9H4B4 whole entry, looked up, the tested form may be a part): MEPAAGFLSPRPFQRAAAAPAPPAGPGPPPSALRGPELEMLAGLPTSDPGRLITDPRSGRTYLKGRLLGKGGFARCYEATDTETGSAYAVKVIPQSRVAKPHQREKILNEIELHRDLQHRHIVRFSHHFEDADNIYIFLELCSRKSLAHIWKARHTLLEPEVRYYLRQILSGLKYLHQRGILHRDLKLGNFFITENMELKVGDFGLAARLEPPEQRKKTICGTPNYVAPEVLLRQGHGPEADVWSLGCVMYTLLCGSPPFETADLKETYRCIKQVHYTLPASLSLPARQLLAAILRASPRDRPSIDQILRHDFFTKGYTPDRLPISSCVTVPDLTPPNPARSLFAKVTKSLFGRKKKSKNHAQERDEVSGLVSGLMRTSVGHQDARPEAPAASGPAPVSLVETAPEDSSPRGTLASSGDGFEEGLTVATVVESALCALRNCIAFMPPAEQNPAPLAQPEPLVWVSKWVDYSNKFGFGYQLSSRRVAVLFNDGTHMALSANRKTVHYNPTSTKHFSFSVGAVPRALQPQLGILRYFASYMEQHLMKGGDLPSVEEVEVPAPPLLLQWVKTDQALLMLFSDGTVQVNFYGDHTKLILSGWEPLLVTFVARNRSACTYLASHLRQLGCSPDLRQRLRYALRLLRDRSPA

[14] = target: Proto-oncogene tyrosine-protein kinase ROS (Homo sapiens) (UniProt P08922); assay: Binding affinity to wild-type human partial length ROS1 (A1921 to N2240 residues) expressed in bacterial expression system assessed as remaining unbound target protein level at 1000 nM by Kinomescan method relative to control
[15] = target: Ribosomal protein S6 kinase alpha-3 (Homo sapiens) (UniProt P51812); assay: Binding affinity to wild-type human partial length C-terminal RSK2 kinase domain 2 (V402 to S715 residues) expressed in mammalian expression system assessed as remaining unbound target protein level at 1000 nM by Kinomescan method relative to control; in short: as §2
Chain of Ribosomal protein S6 kinase alpha-3 (Homo sapiens) (P51812 whole entry, the tested form may be a part): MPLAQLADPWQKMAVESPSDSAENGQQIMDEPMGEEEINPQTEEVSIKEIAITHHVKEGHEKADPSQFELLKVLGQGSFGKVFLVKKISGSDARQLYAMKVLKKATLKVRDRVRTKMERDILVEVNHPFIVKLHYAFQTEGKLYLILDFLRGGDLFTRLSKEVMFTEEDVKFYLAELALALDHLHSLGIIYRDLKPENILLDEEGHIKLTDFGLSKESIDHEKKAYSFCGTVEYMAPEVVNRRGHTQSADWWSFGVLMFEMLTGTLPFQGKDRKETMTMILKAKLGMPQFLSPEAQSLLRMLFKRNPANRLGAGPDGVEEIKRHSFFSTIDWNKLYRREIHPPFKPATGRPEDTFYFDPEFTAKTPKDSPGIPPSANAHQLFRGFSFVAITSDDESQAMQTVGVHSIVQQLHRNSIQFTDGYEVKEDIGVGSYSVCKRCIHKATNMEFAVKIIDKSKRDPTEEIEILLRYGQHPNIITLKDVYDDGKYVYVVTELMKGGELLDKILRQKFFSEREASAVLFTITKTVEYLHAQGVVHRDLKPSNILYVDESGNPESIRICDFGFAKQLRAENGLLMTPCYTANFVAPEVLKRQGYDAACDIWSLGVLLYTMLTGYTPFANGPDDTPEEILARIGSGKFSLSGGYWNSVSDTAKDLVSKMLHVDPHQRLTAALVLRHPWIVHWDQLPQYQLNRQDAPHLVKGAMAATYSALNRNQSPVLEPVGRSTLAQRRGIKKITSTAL

[16] = target: STE20/SPS1-related proline-alanine-rich protein kinase (Homo sapiens) (UniProt Q9UEW8); assay: Binding affinity to wild-type human partial length STK39 (P43 to I357 residues) expressed in mammalian expression system assessed as remaining unbound target protein level at 1000 nM by Kinomescan method relative to control
[17] = target: Serine/threonine-protein kinase TNNI3K (Homo sapiens) (UniProt Q59H18); assay: Binding affinity to wild-type human full length TNNI3K (M1 to S835 residues) expressed in bacterial expression system assessed as remaining unbound target protein level at 1000 nM by Kinomescan method relative to control
In short: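 KINOMEscan competition binding profile across a panel of 468 kinases and mutants, with the inhibitor tested at a single concentration of 1 μM. Binding is reported as percent of control, meaning signal relative to a DMSO control.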

[18] = target: Wee1-like protein kinase (Homo sapiens) (UniProt P30291); assay: Binding affinity to wild-type human partial length WEE1 (M291 to K575 residues) expressed in bacterial expression system assessed as remaining unbound target protein level at 1000 nM by Kinomescan method relative to control
Chain of Wee1-like protein kinase (Homo sapiens) (P30291 whole entry, looked up, the tested form may be a part): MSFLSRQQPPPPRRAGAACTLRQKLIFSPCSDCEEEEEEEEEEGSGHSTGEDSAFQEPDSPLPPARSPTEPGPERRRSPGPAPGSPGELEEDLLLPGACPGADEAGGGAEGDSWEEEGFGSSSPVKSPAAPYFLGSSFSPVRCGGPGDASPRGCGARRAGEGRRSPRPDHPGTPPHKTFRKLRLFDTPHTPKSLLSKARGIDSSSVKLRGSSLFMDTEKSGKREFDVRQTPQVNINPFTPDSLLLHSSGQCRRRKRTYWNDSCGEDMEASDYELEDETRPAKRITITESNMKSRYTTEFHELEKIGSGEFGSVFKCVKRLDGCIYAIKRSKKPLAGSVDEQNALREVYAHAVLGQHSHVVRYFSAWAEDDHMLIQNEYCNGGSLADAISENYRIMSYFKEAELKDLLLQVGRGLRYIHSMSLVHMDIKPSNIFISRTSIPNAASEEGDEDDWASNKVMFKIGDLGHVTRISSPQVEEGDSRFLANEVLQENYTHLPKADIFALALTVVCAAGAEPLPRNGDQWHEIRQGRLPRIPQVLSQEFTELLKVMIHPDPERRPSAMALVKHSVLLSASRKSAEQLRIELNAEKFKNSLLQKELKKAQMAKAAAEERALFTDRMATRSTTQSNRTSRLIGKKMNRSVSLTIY

[19] = target: Cyclin-dependent kinase 5/CDK5 activator 1 (Homo sapiens, UniProt Q00535); assay: Inhibition of recombinant full length His/GST-tagged human CDK5/p25 expressed in baculovirus expression system

Structure (SMILES): COCCN[C@H]1CC[C@H](Nc2cc(-c3csc(NCC4(C#N)CCOCC4)n3)c(Cl)cn2)CC1
- Vd [1]: 12.8 L/kg
- clearance [2]: 123 mL/min/kg
- Activity [3]: 88%
- Activity [4]: 96%
- Activity [5]: 0.9%
- Activity [6]: 73%
- Activity [7]: 89%
- Activity [8]: 88%
- Activity [9]: 95%
- Activity [10]: 100%
- Activity [11]: 100%
- Activity [12]: 100%
- Activity [13]: 99%
- Activity [14]: 81%
- Activity [15]: 98%
- Activity [16]: 57%
- Activity [17]: 95%
- Activity [18]: 94%
- IC50 [19]: 4.64 µM
